ChEMBL document CHEMBL2331269, “Design and synthesis of amphiphilic xanthone-based, membrane-targeting antimicrobials with improved membrane selectivity” (J Med Chem, 2013)
≈ marks a conversion by molar mass, not a printed value. Calls of active or inactive are those of the source. No cut-off for these calls is given here.

Legend:
Pseudomonas aeruginosa = assay: Antibacterial activity against Pseudomonas aeruginosa ATCC 27853 after 20 to 22 hrs by CLSI broth macro-dilution method; type: functional
Staphylococcus aureus [1] = assay: Antibacterial activity against methicillin-resistant Staphylococcus aureus clinical isolate DM21455 after 20 to 22 hrs by CLSI broth macro-dilution method; type: functional
Staphylococcus aureus [2] = assay: Antibacterial activity against Staphylococcus aureus ATCC 29737 after 20 to 22 hrs by CLSI broth macro-dilution method; type: functional
Staphylococcus aureus [3] = assay: Antibacterial activity against Staphylococcus aureus ATCC 29213 after 20 to 22 hrs by CLSI broth macro-dilution method; type: functional
Klebsiella pneumoniae = assay: Antibacterial activity against Klebsiella pneumoniae ATCC 10031 after 20 to 22 hrs by CLSI broth macro-dilution method; type: functional
Staphylococcus aureus [4] = assay: Antimicrobial activity against Staphylococcus aureus assessed as disruption of bacterial membrane at 10 uM by SYTOX green uptake assay; type: functional, organism-based
Method in brief: (§1)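 S. aureus DM4001 treated with 10 μM agent and incubated with the membrane-impermeant nucleic-acid dye SYTOX Green. Permeabilization was read as increased fluorescence intensity and confirmed by fluorescence microscopy counting green-stained cells.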

[5] = Selectivity ratio of HC50 for rabbit erythrocyte to MIC99 for methicillin-resistant Staphylococcus aureus clinical isolate DM21455; type: functional
Mus musculus [6] = assay: Toxicity against wild type C57BL6 mouse at 25 mg/kg, iv after 24 hrs; type: organism-based; set-up: dose 25 mg/kg, route intravenous; conditions: in vivo
Method in brief: (§2)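 Mice received a single bolus injection, 25 mg/kg intravenous or 50 mg/kg intraperitoneal, with survival recorded at 24 h; 2 animals per route.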

[7] = Partition coefficient, log P of the compound by HPLC analysis; type: physicochemical; conditions: octanol/water; read-out: logP
Method in brief: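 Partition coefficient measured by HPLC following OECD guidelines for the testing of chemicals.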

Staphylococcus aureus [8] = assay: Antibacterial activity against methicillin-resistant Staphylococcus aureus DB57964/04 after 20 to 22 hrs by CLSI broth macro-dilution method; type: functional
Enterococcus faecium = assay: Antibacterial activity against Streptococcus faecium ATCC 10541 after 20 to 22 hrs by CLSI broth macro-dilution method; type: functional
[9] = Selectivity index, ratio of HC50 for rabbit erythrocyte to MIC99 for […] ATCC 12228; type: functional
[10] = Selectivity index, ratio of HC50 for rabbit erythrocyte to MIC99 for Staphylococcus aureus ATCC 6538P; type: functional
[11] = Selectivity index, ratio of HC50 for rabbit erythrocyte to MIC99 for Staphylococcus aureus 10:DB6506; type: functional
Staphylococcus aureus [12] = assay: Antibacterial activity against methicillin-resistant Staphylococcus aureus DR42412 obtained from sputum isolate after 20 to 22 hrs by CLSI broth macro-dilution method; type: functional
Staphylococcus aureus [13] = assay: Antibacterial activity against methicillin-resistant Staphylococcus aureus DM21455 assessed as log reduction in CFU at 0.5 X MIC to 1 X MIC after 2 hrs by surface-spread plate method relative to control; type: functional
[14] = Selectivity index, ratio of HC50 for rabbit erythrocyte to MIC99 for methicillin-resistant Staphylococcus aureus DR42412; type: functional
[15] = Selectivity index, ratio of HC50 for rabbit erythrocyte to MIC99 for Staphylococcus aureus ATCC 29737; type: functional
Staphylococcus aureus [16] = assay: Antibacterial activity against Staphylococcus aureus ATCC 6538P after 20 to 22 hrs by CLSI broth macro-dilution method; type: functional
Enterococcus faecalis [17] = assay: Antibacterial activity against Enterococcus faecalis ATCC 29212 after 20 to 22 hrs by multipassage resistance selection method; type: functional, organism-based
Staphylococcus aureus [18] = assay: Antibacterial activity against methicillin-resistant Staphylococcus aureus DM09808R obtained from eye isolate after 20 to 22 hrs by CLSI broth macro-dilution method; type: functional
[19] = Hemolytic activity against rabbit erythrocytes after 60 mins by spectrophotometric analysis; type: ADME, cell-based, Oryctolagus cuniculus, Erythrocyte
[20] = Selectivity index, ratio of HC50 for rabbit erythrocyte to MIC99 for methicillin-resistant Staphylococcus aureus DB57964/04; type: functional
Staphylococcus aureus [21] = assay: Antibacterial activity against methicillin-resistant Staphylococcus aureus DR68004 obtained from blood isolate after 20 to 22 hrs by CLSI broth macro-dilution method; type: functional
Staphylococcus aureus [22] = assay: Antibacterial activity against methicillin-resistant Staphylococcus aureus DM21455 assessed as reduction in viable count at 2 X MIC after 5 mins by surface-spread plate method relative to control; type: functional
Staphylococcus aureus [23] = assay: Antimicrobial activity against Staphylococcus aureus DM4001 assessed as morphological changes by scanning electron microscopy relative to control; type: functional, organism-based
[24] = tested on: Staphylococcus epidermidis; assay: Antibacterial activity against Staphylococcus epidermidis ATCC 12228 after 20 to 22 hrs by CLSI broth macro-dilution method
Staphylococcus aureus [25] = assay: Antibacterial activity against methicillin-resistant Staphylococcus aureus DM21595 obtained from wound isolate after 20 to 22 hrs by CLSI broth macro-dilution method; type: functional
Mus musculus [26] = assay: Toxicity against wild type C57BL6 mouse assessed as corneal opacity at 400 ug/ml administered topically 5 times a day by Slit lamp photography; type: organism-based, Cornea; conditions: in vivo, topical_or_ocular
Method in brief: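 Mouse eyes given topical drops five times per day at 400 μg/mL; cornea examined by slit lamp photography for clinical signs of toxicity and corneal opacity.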

[27] = Selectivity ratio of HC50 for rabbit erythrocyte to MIC99 for Staphylococcus aureus ATCC 29213; type: functional
[28] = Selectivity index, ratio of HC50 for rabbit erythrocyte to MIC99 for Streptococcus faecium ATCC 10541; type: functional
[29] = Toxicity against New Zealand White rabbit corneal epithelium assessed as effect on wound closure at 50 ug/ml by Slit lamp photography relative to control; type: tissue-based, Oryctolagus cuniculus, Cornea; conditions: in vivo
Method in brief: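 A 5 mm corneal epithelial abrasion was made with a sterile trephine and the epithelium removed with a mini blade. Eyes were treated with saline, vancomycin 50 μg/mL, or agent 50 μg/mL. Wound closure was tracked over time from fluorescein-stained photographs of defect size.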

[30] = Selectivity index, ratio of HC50 for rabbit erythrocyte to MIC99 for methicillin-resistant Staphylococcus aureus DM09808R; type: functional
[31] = Selectivity index, ratio of HC50 for rabbit erythrocyte to MIC99 for Staphylococcus aureus ATCC 6538; type: functional
Mus musculus [32] = assay: Toxicity against wild type C57BL6 mouse at 50 mg/kg, ip after 24 hrs; type: organism-based; set-up: dose 50 mg/kg, route intraperitoneal; conditions: in vivo; method in brief: as §2
Staphylococcus aureus [33] = assay: Antibacterial activity against vancomycin-intermediate resistant Staphylococcus aureus 10:DB6506 after 20 to 22 hrs by multipassage resistance selection method; type: functional, organism-based
Enterococcus faecalis [34] = assay: Antibacterial activity against Enterococcus faecalis ATCC 29212 after 20 to 22 hrs by CLSI broth macro-dilution method; type: functional
Staphylococcus aureus [35] = assay: Antibacterial activity against methicillin-resistant Staphylococcus aureus ATCC […] after 20 to 22 hrs by CLSI broth macro-dilution method; type: functional
Staphylococcus aureus [36] = assay: Antibacterial activity against methicillin-resistant Staphylococcus aureus DM21455 assessed as reduction in viable count after 5 to 10 mins by surface-spread plate method; type: functional, organism-based
[37] = Selectivity index, ratio of HC50 for rabbit erythrocyte to MIC99 for methicillin-resistant Staphylococcus aureus ATCC 700669; type: functional
Staphylococcus aureus [38] = assay: Antibacterial activity against methicillin-resistant Staphylococcus aureus DM21455 after 20 to 22 hrs by multipassage resistance selection method; type: functional, organism-based
[39] = Selectivity index, ratio of HC50 for rabbit erythrocyte to MIC99 for methicillin-resistant Staphylococcus aureus DM21595; type: functional
[40] = Selectivity index, ratio of HC50 for rabbit erythrocyte to MIC99 for methicillin-resistant Staphylococcus aureus DR68004; type: functional
Staphylococcus aureus [41] = assay: Antimicrobial activity against in Staphylococcus aureus assessed as disruption of bacterial membrane at 10 uM by fluorescence microscopy; type: functional, organism-based; method in brief: as §1
Staphylococcus aureus [42] = assay: Antibacterial activity against Staphylococcus aureus ATCC 700699 at 4 X MIC after 20 to 22 hrs; type: functional, organism-based
Staphylococcus aureus [43] = assay: Antibacterial activity against methicillin-resistant Staphylococcus aureus DM21455 assessed as reduction in viable count at 4 X MIC after 10 mins by surface-spread plate method relative to control; type: functional
Staphylococcus aureus [44] = assay: Antibacterial activity against vancomycin-intermediate resistant Staphylococcus aureus 10:DB6506 after 20 to 22 hrs by CLSI broth macro-dilution method; type: functional
Staphylococcus aureus [45] = assay: Antimicrobial activity against Staphylococcus aureus DM4001 assessed as depolarization of bacterial membrane at 12.5 ug/ml by DiSC3-5-based cytoplasmic membrane depolarization assay; type: functional, organism-based
Method in brief: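 Clinical S. aureus DM4001 was loaded with the membrane-potential dye DiSC3-5, which self-quenches in polarized membranes. Agent added at 12.5 μg/mL. Depolarization was read as the rise in fluorescence intensity (counts per second) over time.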

[46] = Selectivity index, ratio of HC50 for rabbit erythrocyte to MIC99 for Enterococcus faecalis ATCC 29212; type: functional
[47] = Dissociation constant, pKa of the compound; type: physicochemical
Staphylococcus aureus [48] = assay: Antibacterial activity against Staphylococcus aureus ATCC 6538 after 20 to 22 hrs by CLSI broth macro-dilution method; type: functional

CCN(CC)CCCCOc1cc2oc3cc(OCCCCN(CC)CC)c(OC)c(CC=C(C)C)c3c(=O)c2c(O)c1CC=C(C)C
MIC (Pseudomonas aeruginosa): 50 mg/L (≈ 75.2 µM) | MIC99 (Staphylococcus aureus [1]): 0.39 mg/L (≈ 0.587 µM) | MIC (Staphylococcus aureus [2]): 1.56 mg/L (≈ 2.35 µM) | MIC99 (Staphylococcus aureus [3]): 0.39 mg/L (≈ 0.587 µM) | MIC (Klebsiella pneumoniae): 40 mg/L (≈ 60.2 µM) | Activity (Staphylococcus aureus [4]): Active | Selectivity ratio [5]: 50.3 | Activity (Mus musculus [6]): Non-toxic | logP [7]: 6.72 | MIC (Staphylococcus aureus [8]): 0.78 mg/L (≈ 1.17 µM) | MIC (Enterococcus faecium): 0.195 mg/L (≈ 0.293 µM) | Selectivity Index [9]: 25.1 | Selectivity Index [10]: 25.1 | Selectivity Index [11]: 25.1 | MIC (Staphylococcus aureus [12]): 0.39 mg/L (≈ 0.587 µM) | FC (Staphylococcus aureus [13]): 3 | Selectivity Index [14]: 50.3 | Selectivity Index [15]: 12.6 | MIC (Staphylococcus aureus [16]): 0.78 mg/L (≈ 1.17 µM) | Activity (Enterococcus faecalis [17]): Active | MIC (Staphylococcus aureus [18]): 1.56 mg/L (≈ 2.35 µM) | HC50 at 1 h [19]: 19.6 µM | Selectivity Index [20]: 25.1 | MIC (Staphylococcus aureus [21]): 1.56 mg/L (≈ 2.35 µM) | Activity (Staphylococcus aureus [22]): 99.9% | Activity (Staphylococcus aureus [23]): Active | MIC [24]: 0.78 mg/L (≈ 1.17 µM) | MIC (Staphylococcus aureus [25]): 0.39 mg/L (≈ 0.587 µM) | Activity (Mus musculus [26]): Non-toxic | Selectivity ratio [27]: 50.3 | Selectivity Index [28]: 100.5 | Activity [29]: Non-toxic | Selectivity Index [30]: 12.6 | Selectivity Index [31]: 12.6 | Activity (Mus musculus [32]): Non-toxic | Activity (Staphylococcus aureus [33]): Active | MIC (Enterococcus faecalis [34]): 0.78 mg/L (≈ 1.17 µM) | MIC (Staphylococcus aureus [35]): 0.095 mg/L (≈ 0.143 µM) | Activity (Staphylococcus aureus [36]): Dose-dependent effect | Selectivity Index [37]: 206.3 | Activity (Staphylococcus aureus [38]): Active | Selectivity Index [39]: 50.3 | Selectivity Index [40]: 12.6 | Activity (Staphylococcus aureus [41]): Active | Activity (Staphylococcus aureus [42]): Active | Activity (Staphylococcus aureus [43]): 99.9% | MIC (Staphylococcus aureus [44]): 0.78 mg/L (≈ 1.17 µM) | Activity (Staphylococcus aureus [45]): Active | Selectivity Index [46]: 25.1 | pKa [47]: 11 | MIC (Staphylococcus aureus [48]): 1.56 mg/L (≈ 2.35 µM)
